In PubChem BioAssay one finds viability, differential viability (reversal) and inhibition data, which are given here for 12 molecules.

A short description of test [1]: reduced viability of SK-BR-3 breast cancer cells – cell-based, 24 h, human, pilot screen (AID 572;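 active = viability at or below 10% of carrier control in both of two separate runs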;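 note: compound exposure lasted between 18 and 24 h rather than exactly 24 h; 100% = carrier-treated control wells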). Conditions: SK-BR-3 viability, CellTiter-Glo luminescence, at 10 µM, stronger effect = lower value. In general terms: ATP-based viability assays read luminescence as a measure of living cells.
Test [2] can be described thus: HUVEC growth inhibition – cell-based, human, primary screen (AID 575;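 active = viability at or below 30% in both replicate assays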;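 note: 100% = median of untreated cell wells with 0.1% DMSO on each plate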). Conditions: HUVEC proliferation, CellTiter-Glo luminescence, 72 h; at 10 µM; stronger effect = lower value. In a few lines: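 System: primary human umbilical vein endothelial cells; Quantity: 1250 endothelial cells in each well; Buffer or medium: supplemented EBM, 2% fetal bovine serum; Doses: one dose, 10 µM final, 0.1% DMSO; Incubation: 72 h compound incubation; Technique: ATP-based CellTiter-Glo luminescent read; Evaluation: percent of median DMSO-control luminescence; Controls: vehicle and MePR control wells.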

The nature of test [3]: H69AR cell proliferation blockers – human, duplicate replicates, primary screen (AID 580).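 Note: 100% = mean luminescence of untreated wells and 0% = no signal.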 The conditions noted are these: H69AR lung tumor cells viability, ATP luminescence, 72 h; at 10 µM; stronger effect = lower value.
Test [4] in a line: MRP1 drug-resistance reversers in H69AR cells – cell-based, doxorubicin co-treatment, pilot screen (AID 601;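 active = viability loss from added drug above about 55%, and viability with drug at most 40%, in both replicates, limit read from the data, passing the limit was not always enough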). The conditions noted are these: CellTiter-Glo, 72 h, at 10 µM; for differential viability (reversal): stronger effect = higher value.
A short description of test [5]: yeast transport mutant growth inhibition pilot in 384-well plates, post-Golgi transport modulator project (AID 636; in the data active = inhibition above about 31%). Conditions: absorbance 615 nm, about 18 h, stronger effect = higher value.
Test [6] is described as follows: growth suppression of yeast trafficking mutant, preliminary HTS, modulators of trafficking downstream of Golgi apparatus project, 1536-format plate, OD 615 nm (AID 637; in the data active = inhibition above about 30%). Conditions: yeast transport mutant growth, absorbance 615 nm, 18 h; stronger effect = higher value.
The mark [7] stands for this setting: H69AR cells + 2 uM doxorubicin, measured here: viability with 2 uM doxorubicin, stronger effect = lower value.
Setting [8] is: H69AR cells, compound alone cytotoxicity.

Active and inactive are the calls of the source.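 Rule for the calls, unless noted: active = viability at or under a set limit in both replicates, limit being median viability minus 3 SD (cut at about 48% in these data, passing the limit was not always enough); inconclusive = at or under the limit in just one replicate; inactive = at or above the limit in both replicates.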

By viability is commonly meant a read-out of living cells in per cent, often relative to untreated cells. The term inhibition denotes the change of the read-out against control, counted positive when it falls. As to `CCn1c(SCC(=O)Nc2ccccc2N2CCCCC2)nc2c1c(=O)n(C)c(=O)n2C`, the viability in test [1] is 113% (inactive); in test [2], 75.4% (inactive); in test [3], 73.9% (inactive); in test [4] (setting [7]), 72.7%; in test [4] (setting [8]) it was 73.9%. Further, the differential viability (reversal) in test [4] (H69AR cells + 2 uM doxorubicin) was 1.19% (inactive). For the same molecule, the inhibition in test [5] was -6.13% (inactive); in test [6] it was 3.09% (inactive).
Turning to `O=C(c1c(Cl)nc2sccn12)N(C(=O)c1c(Cl)nc2sccn12)c1ccc(Cl)cn1`, the viability in test [1] was 131% (inactive); in test [2] it was 43.6% (inactive); in test [3], 70.8% (inactive); in test [4] (setting [7]) it was 78.7%; in test [4] (setting [8]), 70.8%. Also, the differential viability (reversal) in test [4] (H69AR cells + 2 uM doxorubicin) was -7.89% (inactive). Moreover, the inhibition was -3.38% (inactive) in test [5] and 3.11% (inactive) in test [6].
Regarding `Cc1nc2ncnn2c(N2CCC(C(=O)NCC3CCCO3)CC2)c1Cc1ccccc1` (stereo unspecified), the viability in test [1] is 136% (inactive); in test [2] it was 97.1% (inactive); in test [3], 89.5% (inactive); in test [4] (setting [7]), 96.3%; in test [4] (setting [8]) it was 89.5%. The differential viability (reversal) in test [4] (H69AR cells + 2 uM doxorubicin) is -6.76% (inactive). The values for the inhibition in test [5] and in test [6] were -3.7% (inactive) and -4.55% (inactive), respectively.
Consider `COc1ccccc1NC(=O)Cc1noc(CSc2cc(C)c3ccccc3n2)n1`, for which the viability in test [1] was 104% (inactive); in test [2] it was 89.5% (inactive); in test [3] it was 92.5% (inactive); in test [4] (setting [7]) it was 80.7%; in test [4] (setting [8]), 92.5%. Further, the differential viability (reversal) in test [4] (H69AR cells + 2 uM doxorubicin) was 11.8% (inactive). Also, the inhibition in test [5] was -4.59% (inactive); in test [6], 1.64% (inactive).
Regarding `Cc1nc2ccc(S(=O)(=O)NCC(=O)N3CCCCC3)cc2s1`, the viability in test [1] is 116% (inactive); in test [2], 100% (inactive); in test [3], 87.4% (inactive); in test [4] (setting [7]), 85%; in test [4] (setting [8]), 87.4%. The differential viability (reversal) in test [4] (H69AR cells + 2 uM doxorubicin) is 2.37% (inactive). Moreover, the figures for the inhibition in test [5] and in test [6] were -2.99% (inactive) and 0.16% (inactive), respectively.
As to `COC(=O)c1ccc(COC(=O)c2c(C)nn(Cc3ccccc3Cl)c2Cl)o1`, the viability in test [1] was 69% (inactive); in test [2] it was 94.6% (inactive); in test [3], 86.2% (inactive); in test [4] (setting [7]), 82.1%; in test [4] (setting [8]) it was 86.2%. Moreover, the differential viability (reversal) in test [4] (H69AR cells + 2 uM doxorubicin) is 4.08% (inactive). For the same molecule, the inhibition was -4.38% (inactive) in test [5] and 3.82% (inactive) in test [6].
With `CC1CN(CC(O)COc2ccccc2C(C)(C)C)CC(C)O1` (stereo unspecified), the viability in test [1] was 130% (inactive); in test [2], 114% (inactive); in test [3], 78% (inactive); in test [4] (setting [7]) it was 89.3%; in test [4] (setting [8]), 78%. In addition, in test [4] (H69AR cells + 2 uM doxorubicin), the differential viability (reversal) is -11.3% (inactive). Moreover, the inhibition is -0.26% (inactive) in test [5] and 0.49% (inactive) in test [6].
On to `COc1ccc(C(=O)Nc2nc(C)c(C(=O)N(C)C)s2)cc1OC`, for which the viability was 70% (inactive) in test [1]; 91% (inactive) in test [2]; 94.9% (inactive) in test [3]; 84.3% in test [4] (setting [7]); 94.9% in test [4] (setting [8]). Besides, the differential viability (reversal) in test [4] (H69AR cells + 2 uM doxorubicin) was 10.6% (inactive). Also, the inhibition in test [5] was -8.63% (inactive); in test [6], 4.52% (inactive).
Take `Nc1nnc(SCc2cc3c(cc2Cl)OCO3)s1`: the viability was 118% (inactive) in test [1]; 94.4% (inactive) in test [2]; 99.7% (inactive) in test [3]; 85.2% in test [4] (setting [7]); 99.7% in test [4] (setting [8]). Further, the differential viability (reversal) in test [4] (H69AR cells + 2 uM doxorubicin) is 14.4% (inactive). For the same molecule, the inhibition in test [5] was -2.47% (inactive); in test [6], -1.13% (inactive).
For the molecule `CC1CCCc2sc3nc(NCc4ccco4)n4ncnc4c3c21` (stereo unspecified), the viability in test [1] was 104% (inactive); in test [2], 79.2% (inactive); in test [3], 83.3% (inactive); in test [4] (setting [7]) it was 85%; in test [4] (setting [8]) it was 83.3%. Also, the differential viability (reversal) in test [4] (H69AR cells + 2 uM doxorubicin) is -1.71% (inactive). Moreover, the inhibition is -3.97% (inactive) in test [5] and 20.3% (inactive) in test [6].
On to `O=C1CC(c2ccccc2)Cc2nc(N3CCc4ccccc43)ncc21` (stereo unspecified), for which the viability in test [1] was 79% (inactive); in test [2], 108% (inactive); in test [3] it was 76.5% (inactive); in test [4] (setting [7]), 64.6%; in test [4] (setting [8]) it was 76.5%. Moreover, the differential viability (reversal) in test [4] (H69AR cells + 2 uM doxorubicin) is 12% (inactive). Also, the values for the inhibition in test [5] and in test [6] were -6.89% (inactive) and 1.82% (inactive), respectively.
Consider `Cn1c(Cl)cnc1C1CC(=O)c2cc(Cl)ccc2O1` (stereo unspecified), for which the viability in test [1] is 112% (inactive); in test [2], 15.5% (active); in test [3], 2.09% (active); in test [4] (setting [7]), 2.04%; in test [4] (setting [8]) it was 2.09%. Further, the differential viability (reversal) in test [4] (H69AR cells + 2 uM doxorubicin) is 0.045% (inactive). Further, the inhibition in test [5] is -4.46% (inactive); in test [6] it was 3.64% (inactive).
